SIRT5 block = sirtuin-5 (human) deacylase inhibition | inhibition, % at 15 µM | Purified SirT5, succinyl-peptide AMC, trypsin-coupled fluorescence | AID 652115 | actives 1.1% (n = 330,000) | Q9NXA8; in the data active = inhibition above about 15%
CFTR F508del cor = CFTR F508del correction in bronchial cells; CFBE cells, YFP halide quenching; stimulated with forskolin plus potentiator P3; % fluorescence drop versus neutral controls; activity (quench increase), % at 7.58 µM; actives 0.36% (n = 350,000); AID 720511;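 active = mean added fluorescence quench of at least 8% versus neutral control, with both replicates also reaching 8%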;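 also: cells transiently co-express mutant CFTR-F508del with the halide-sensitive YFP; corrector assay measuring rescue of mutant channel to the surface after 24 h compound exposure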
ERAP1 inh = ERAP1 (human) enzyme inhibition | recombinant ERAP1, Leu-AMC fluorescence, 60 min | AID 652197 | inhibition, % at 10.7 µM | Q9NZ08 | actives 0.15% (n = 340,000);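 active = mean replicate inhibition of at least 30%, or all replicates individually reaching that 30% level; inactive = mean below 30% and not every replicate reaching it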;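 also: 0% = neutral control wells and 100% = L-leucinethiol positive control wells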
Target sequence (Q9NZ08 whole entry, looked up): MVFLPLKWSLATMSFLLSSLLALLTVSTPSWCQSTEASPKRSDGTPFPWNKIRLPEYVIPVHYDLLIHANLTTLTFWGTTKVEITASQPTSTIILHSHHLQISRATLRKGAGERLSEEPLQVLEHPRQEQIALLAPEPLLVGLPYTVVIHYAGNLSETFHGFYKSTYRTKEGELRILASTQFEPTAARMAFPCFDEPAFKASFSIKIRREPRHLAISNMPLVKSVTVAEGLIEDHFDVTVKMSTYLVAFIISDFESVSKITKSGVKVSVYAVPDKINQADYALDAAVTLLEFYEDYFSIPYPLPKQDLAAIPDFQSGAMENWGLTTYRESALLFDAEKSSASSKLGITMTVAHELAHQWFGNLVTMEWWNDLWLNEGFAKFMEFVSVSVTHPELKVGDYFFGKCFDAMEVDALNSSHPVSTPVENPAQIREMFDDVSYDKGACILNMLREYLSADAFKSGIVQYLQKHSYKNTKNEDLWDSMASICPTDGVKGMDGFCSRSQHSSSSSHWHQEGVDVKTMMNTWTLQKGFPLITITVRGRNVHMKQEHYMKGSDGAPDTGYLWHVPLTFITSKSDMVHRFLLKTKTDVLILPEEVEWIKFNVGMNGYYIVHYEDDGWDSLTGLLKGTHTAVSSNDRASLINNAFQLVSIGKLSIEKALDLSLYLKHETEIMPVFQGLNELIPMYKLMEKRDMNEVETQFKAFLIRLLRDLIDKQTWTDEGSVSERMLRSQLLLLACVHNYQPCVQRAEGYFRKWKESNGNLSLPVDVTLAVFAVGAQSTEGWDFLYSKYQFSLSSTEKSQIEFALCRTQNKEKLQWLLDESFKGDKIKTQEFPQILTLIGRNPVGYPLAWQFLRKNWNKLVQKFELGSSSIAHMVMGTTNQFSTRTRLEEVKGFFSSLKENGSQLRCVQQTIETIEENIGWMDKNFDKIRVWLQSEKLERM
Ecoli rRNA inh = inhibitors of bacterial rRNA selective over humanized ribosomes. E. coli WT GFP vs humanized-ribosome RFP mutants, fluorescence, 24 h; active compounds read low; DMSO median 0, no signal -100. GFP signal change (wild-type ribosome), % (no concentration beside the values). actives 1.6% (n = 350,000). AID 720706;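 active = significant combined selectivity score with lowered wild-type GFP, culture density cut under 30%, mutant RFP and density less affected; inactive = any of these conditions unmet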
S100A4 inh HTS = inhibitors of human S100A4 binding to myosin IIA peptide; P26447; S100A4/TAMRA-MyoIIA peptide fluorescence polarization; inhibition, % at 10.7 µM; actives 0.14% (n = 360,000); AID 652163;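 active = mean inhibition of at least 70% across replicates, with every replicate also reaching that level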
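assay system = human S100A4 monomer with TAMRA-labelled myosin IIA peptide | also added = labelled myosin peptide probe, 5 nM | incubation = 5 min between mix addition and reading | control set = DMSO and TFP controls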
Starred values were filed as active, the others as inactive; · = no result shown; ! = not confirmed by another sample. Most compounds without a hit are left out; they make up all but 3.1% or so of the library.

SMILES | SIRT5 block | CFTR F508del cor | ERAP1 inh | Ecoli rRNA inh | S100A4 inh HTS
C[C@@H]1CN([C@H](C)CO)C(=O)CCCn2nncc2CO[C@@H]1CN(C)S(=O)(=O)c1cccc(F)c1 | 15*! | 0 | 5 | 2 | -6
COCC(=O)N1[C@H](CO)[C@@H](c2ccccc2)C12CN(C(=O)Cc1ccccn1)C2 | 0 | 2 | 2 | 12 | 97*
COC(=O)N/N=C/c1ccc(OS(=O)(=O)c2ccc(C)cc2)c(OC)c1 | 3 | 1 | -2 | -28* | 4
CC(=NNC(=O)c1ccncc1)c1ccc2ccccc2c1O | · | 25* | 2 | -5 | 0
COc1ccc(CCNC(=O)COC(=O)/C=C/c2ccc3c(c2)OCO3)cc1OC | 1 | -2 | -2 | -8 | 2
COc1ccc(C2c3c(ncn(CCCO)c3=N)Oc3ccc4ccccc4c32)cc1 (stereo not given) | 0 | 0 | 3 | -47* | -6
CC(=O)Nc1ccc(SCC(=O)Nc2sccc2C#N)cc1 | 0 | 0 | -4 | 13 | -5
CCC(=O)N1C[C@@H](C)[C@@H](OC)CN(C)C(=O)c2ccc(NC(=O)Nc3cccc(F)c3)cc2OC[C@H]1C | 4 | 0 | 1 | -4 | -16
Cc1cc(CNC(=O)COc2ccccc2)c2ccccc2n1 | -2 | -1 | -4 | 13 | 1
Cc1ccc(-n2cc(CCCCCCCCC(=O)O)nn2)cc1 | · | 1 | -14 | -11 | 1
O=C(NN1C(=O)/C(=C/C=C/c2ccco2)SC1=S)c1ccncc1 | 43* | 0 | 4 | -3 | -32
O=C(O)c1cccc(S(=O)(=O)NCCC(c2ccccc2)c2ccccc2)c1 | 1 | 2 | -5 | -27* | 0
CCNC(=O)C[C@H]1CC[C@H]2[C@@H](COc3ccc(NS(=O)(=O)c4ccccc4C)cc3C(=O)N2C)O1 | 18* | 3 | 1 | -2 | -9
CS(=O)(=O)c1nc(-c2ccc(F)cc2)cc(C(F)(F)F)n1 | 3 | -1 | -2 | -34* | -4
O=c1ccc2c(-c3ccccc3)c3ccc(O)cc3oc-2c1 | 2 | 58* | -3 | 50 | -6
CCn1cc(/C=C/c2cc[n+](C)cc2)c2ccccc21 | 7 | 8 | 13 | 110 | -22
CCCN1CCC(=O)N([C@H](CSc2ccc(OC)cc2)c2ccccc2)CC1 | 21* | 2 | 0 | -5 | 2
CCC(=O)NC(c1ccc(C)cc1)c1ccc2cccnc2c1O (stereo not given) | 0 | 11* | -3 | 10 | -4
O=C(C[C@H]1C[C@@H]2c3cc(NS(=O)(=O)c4ccc(F)cc4)ccc3O[C@@H]2[C@@H](CO)O1)NCc1ccccc1F | 0 | 3 | -1 | -6 | 6
O=C(CCCl)Nc1nc2c(s1)CCc1ccccc1-2 | -1 | 8.8* | 4 | -20 | 30
CC(C)CC#Cc1ccc2c(c1)O[C@@H](CN(C)C(=O)c1cnccn1)[C@H](C)CN([C@@H](C)CO)S2(=O)=O | 2 | 1 | 0 | -5 | 6
O=C1CCCC(O)=C1Sc1cc(Cl)c(Cl)cc1Cl | -2 | -1 | -5 | -23* | -42
O=C(C[C@@H]1CC[C@@H](NC(=O)Cc2ccccn2)[C@H](CO)O1)NCCCN1CCOCC1 | 1 | 1 | -3 | 4 | 58
Cc1noc(C)c1S(=O)(=O)N(C)C[C@H]1Oc2ccc(NC(=O)Nc3ccccc3)cc2C(=O)N([C@H](C)CO)C[C@@H]1C | · | · | · | -6 | ·
C[C@H](CO)N1C[C@H](C)[C@H](CN(C)Cc2ccncc2)Oc2ccc(NC(=O)c3ccncc3)cc2C1=O | 10 | 5 | -2 | 3 | 0
SMILES | SIRT5 block | CFTR F508del cor | ERAP1 inh | Ecoli rRNA inh | S100A4 inh HTS
COc1cc(/C=N/NC(=O)c2cc(-c3ccc4c(c3)OCO4)n[nH]2)ccc1O | -1 | 2 | -1 | -26* | 2
O=C(Nc1ccc(S(=O)(=O)Nc2nccs2)cc1)c1cccc(F)c1 | 32* | 1 | -4 | -4 | 2
C[C@@H]1CN([C@H](C)CO)C(=O)c2cc(-c3ccccc3)cnc2O[C@H]1CN(C)Cc1ccc(C(=O)O)cc1 | 10 | 3 | 2 | -2 | -10
COC1C(CO)OC(n2c3c(Cl)cccc3c3c4c(c5c6cccc(Cl)c6[nH]c5c32)C(=O)NC4=O)C(O)C1O (stereo not given) | · | 9.8* | -7 | 8 | 3
CC(=O)c1cccc(NC(=O)c2ccc([N+](=O)[O-])o2)c1 | -2 | 1 | -1 | · | -6
Cc1ccc(-c2cnc3c(c2)C(=O)N([C@H](C)CO)C[C@@H](C)[C@H](CN(C)C(=O)Cc2ccccc2)O3)cc1 | 7 | 0 | 1 | -8 | 26
Cc1oc(-c2ccc(-c3ccccc3)cc2)nc1CN(C)C1CCOC1 (stereo not given) | 18* | 1 | 2 | -23* | -2
Cc1ccc(S(=O)(=O)Nc2ccc3c(c2)C(=O)N([C@H](C)CO)C[C@@H](C)[C@@H](CN(C)Cc2ccc(C(F)(F)F)cc2)OCCCC[C@H](C)O3)cc1 | 20* | 7 | -1 | 4 | 5
CC(C)C#Cc1cnc2c(c1)C(=O)N([C@@H](C)CO)C[C@@H](C)[C@H](CN(C)C(=O)Nc1cc(F)ccc1F)O2 | -1 | 3 | 1 | 5 | 9
COc1ccc(-c2noc(CCC(=O)N3CCN(c4cccc(OC)c4)CC3)n2)cc1 | · | 1 | · | -32* | -4
COc1ccccc1NC(=O)N[C@@H]1CC[C@@H](CCNS(=O)(=O)c2ccccc2)O[C@H]1CO | 0 | -3 | 0 | -2 | -5
COc1ccc2oc(C)c(C(=O)c3ccc(C)cc3)c2c1 | -3 | -1 | -1 | -18 | 20
CCN(Cc1ccccc1)S(=O)(=O)c1ccc(C(=O)N(CCCN(C)C)c2nc3c(F)cccc3s2)cc1 | 1 | -4 | -1 | -48* | 23
CCC1=NN(C(=O)c2ccc(Br)cc2)C(O)(c2ccc(C)cc2)C1 (stereo not given) | -4 | · | -1 | -30* | -5
CCOC(=O)c1sc(N=NC2=C(O)CCCC2=O)c(C(=O)OCC)c1C | 6 | 0 | -4 | -26* | -3
CC(=O)c1ccc(-c2ccc(/C=C(/Sc3n[nH]c(C)n3)C(=O)O)o2)cc1 | 1 | 0 | -3 | -3 | 19
Cc1ccc(-c2ccc3c(c2)O[C@@H](CN(C)Cc2ccccc2)[C@@H](C)CN([C@@H](C)CO)S3(=O)=O)cc1 | 32* | 2 | 3 | -1 | -2
